High-throughput results (PubChem)
KLK7 zymogen act: proKLK7 zymogen activators, primary screen, biochemical, fluorescence intensity; purified proKLK7, EDANS-DABCYL substrate fluorescence; 100% is mature enzyme control, 0% vehicle; AID 652039, 2013; activation, % at 7 µM; Kallikrein-7 (Homo sapiens), P49862; 0.9% of 370,000 active;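 active = activation above the mean of all tested compounds plus 3 SD, computed per campaign excluding outliers beyond control limits, cut at about 13% in these data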
Target sequence (P49862 whole entry, looked up): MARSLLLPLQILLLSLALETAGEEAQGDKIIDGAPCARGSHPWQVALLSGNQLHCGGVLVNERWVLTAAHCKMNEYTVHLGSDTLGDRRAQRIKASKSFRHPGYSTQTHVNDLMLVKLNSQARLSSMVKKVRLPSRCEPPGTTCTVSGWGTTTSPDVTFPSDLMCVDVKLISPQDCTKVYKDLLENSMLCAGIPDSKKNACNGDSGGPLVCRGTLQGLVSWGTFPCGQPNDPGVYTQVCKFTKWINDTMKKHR
proCasp3 act: activators of human procaspase-3 D3A mutant, primary screen, biochemical, absorbance, PC-3 D3A mutant, single concentration; Caspase-3 (Homo sapiens), P42574; 0.11% of 330,000 active; activation, % at 8.5 µM; AID 463141, 2010; recombinant procaspase-3 D3A, Ac-DEVD-pNA absorbance 405 nm;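 active = activation above the mean of all tested compounds plus 3 SD, cut at about 21% in these data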;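 note: 0% = DMSO alone and 100% = DMSO wells spiked with extra 5 µM PC-3 D3A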
Target sequence (P42574 whole entry D9A/D28A/D175A): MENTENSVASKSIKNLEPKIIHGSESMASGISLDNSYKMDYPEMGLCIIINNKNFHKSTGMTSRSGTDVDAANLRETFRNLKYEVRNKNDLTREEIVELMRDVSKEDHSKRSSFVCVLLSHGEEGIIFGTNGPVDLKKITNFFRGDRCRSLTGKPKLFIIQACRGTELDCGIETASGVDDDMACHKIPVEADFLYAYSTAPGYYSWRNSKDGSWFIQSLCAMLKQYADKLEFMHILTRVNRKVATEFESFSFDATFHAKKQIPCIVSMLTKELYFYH
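Test system: Procaspase-3 D3A mutant, all three cleavage aspartates alanine | Dosing: Single dose, 8.5 µM nominal compound, 0.8% DMSO | Schedule: 1 h preincubation, 2 h reaction | Technique: 405 nm absorbance of p-nitroaniline, reads at 0 and 120 min | Repeats: One well per compound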
Neddylation inh: inhibitors of cullin neddylation, primary screen, biochemical, TR-FRET, uHTS, NAE and Ubc12 | NEDD8-conjugating enzyme Ubc12 (Homo sapiens) + NEDD8-activating enzyme E1 regulatory … | calls only at 25 µM | 0.58% of 360,000 active | AID 651699, 2012; in the data active = inhibition above about 36%
proCasp7 act: procaspase-7 activators, primary screen, counter-screen for procaspase-3 activator project, biochemical, absorbance, HTS, human. Caspase-7 (Homo sapiens), P55210. recombinant procaspase-7, Ac-DEVD-pNA absorbance 405 nm; D23A/D198A/D206A triple mutant, cannot self-cleave; scale: DMSO 0, 5 µM enzyme 100. activation, % at 8.5 µM. 0.093% of 330,000 active;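 active = percent activation above the screen-wide mean plus 3 SD, cut at about 25% in these data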
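buffer or medium = Zinc-free HEPES/NaCl buffer, pH 7.4 | material = Procaspase-7 triple mutant (PC-7 D3A) | input = 2 µM procaspase-7 mutant as dispensed | signal = Epi-absorbance of released pNA at 405 nm, two timepoints | timing = 1 h preincubation, 2 h reaction | replicates = singlicate compound testing | evaluation = % activation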
Neddyl inh conf: blockade of NEDD8 conjugation to cullin – biochemical, TR-FRET, single concentration, confirmation; shares compounds with Neddylation inh; TR-FRET cullin neddylation biochemical assay; calls only at 25 µM; 13% of 1,800 active; AID 652217, 2013; in the data active = inhibition above about 40%;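 note: neddylation substrate is the cullin 1 ring ligase complex with SKP2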
* hit, by the source's call. Most compounds without a hit are left out; they make up all but 1.6% or so of the library.

What do the screens show for `Cc1cccc(C(=O)Oc2ccc(/C=N/NC(=O)c3cc(O)cc(O)c3)cc2)c1`?
KLK7 zymogen act: 0; Neddylation inh: inactive

How did S=c1[nH]c(-c2ccccc2)cn1/N=C/c1ccc(Br)cc1 do in these assays?
KLK7 zymogen act: 0; proCasp3 act: 0; Neddylation inh: active; proCasp7 act: -22; Neddyl inh conf: inactive

What do the screens show for `Cc1cc(N2CCN(C)CC2)nc2ccc(NC(=O)CCC(=O)NCCc3ccc(Cl)cc3)cc12`?
KLK7 zymogen act: 0; Neddylation inh: active; Neddyl inh conf: inactive

Results for COC(=O)[C@]12C=CCN1[C@@H](c1ccc(OC)c(OC)c1)c1c(c3ccccc3n1S(=O)(=O)c1ccc(C)cc1)C2 ?
KLK7 zymogen act: -2

How did NCCCCc1ccc2ccc3cccc4ccc1c2c34 do in these assays?
KLK7 zymogen act: -2; Neddylation inh: active; Neddyl inh conf: inactive

How did C(=C\c1nnc(-c2cccs2)o1)/c1ccccc1 do in these assays?
KLK7 zymogen act: 1; proCasp3 act: 9; Neddylation inh: active; proCasp7 act: -4; Neddyl inh conf: inactive

How did O=C(NCCN1CCC(Cc2ccccc2)CC1)C1CCCN(S(=O)(=O)c2ccc([N+](=O)[O-])cc2)C1 (stereo not given) do in these assays?
KLK7 zymogen act: 1

What do the screens show for `CC1(C)Cc2c(C#N)c(NCC3CCCO3)nc(-c3ccco3)c2CO1` (stereo not given)?
KLK7 zymogen act: 5; proCasp3 act: -5; Neddylation inh: active; proCasp7 act: 0

How did Cc1cc(=O)oc2cc(OCc3nnc(-c4ccccc4Br)o3)ccc12 do in these assays?
KLK7 zymogen act: -11; proCasp3 act: 1; Neddylation inh: active; proCasp7 act: 7; Neddyl inh conf: inactive

Results for CC(C)c1ccc(/C=C/C2=NNC(=O)CC2)cc1 ?
KLK7 zymogen act: 0; proCasp3 act: 3; Neddylation inh: inactive; proCasp7 act: -9

Results for Cc1c(C)c2ccc(OC(C)C(=O)NCCN3CCOCC3)c(C)c2oc1=O (stereo not given) ?
KLK7 zymogen act: 0; proCasp3 act: 1; Neddylation inh: active; proCasp7 act: -4; Neddyl inh conf: inactive

How did CCSc1nnc(NC(=O)c2cccc(S(=O)(=O)N(C)c3ccc(C)cc3)c2)s1 do in these assays?
KLK7 zymogen act: 0; proCasp3 act: 3; Neddylation inh: active; proCasp7 act: -1; Neddyl inh conf: inactive

Results for Cc1nc2ccc(NC(=O)c3c(Cl)cccc3Cl)cc2c(=O)[nH]1 ?
KLK7 zymogen act: 0

What do the screens show for `Fc1ccc(-c2ccnc3nc(N4CCOCC4)nn23)cc1`?
KLK7 zymogen act: 22*; proCasp3 act: 1; proCasp7 act: 3

How did O=C1NC(=O)c2cc3ccccc3cc21 do in these assays?
KLK7 zymogen act: -4; proCasp3 act: -2; Neddylation inh: active; proCasp7 act: -14; Neddyl inh conf: active

What do the screens show for `Cc1nn(C)cc1CN(C)C(=O)c1cc2nc(-c3ccco3)cc(C(F)(F)F)n2n1`?
KLK7 zymogen act: 16*; proCasp3 act: -6; Neddylation inh: active; proCasp7 act: -9; Neddyl inh conf: active

Results for Cc1ccc(NC(=O)COC(=O)c2cccc3c(=O)c(C)c(-c4ccccc4)oc23)cc1 ?
KLK7 zymogen act: 0; proCasp3 act: 5; Neddylation inh: inactive; proCasp7 act: -5

Results for CC(=O)Nc1ccc(S(=O)(=O)Nc2cccc(-c3nc4ccccc4o3)c2)cc1 ?
KLK7 zymogen act: -1; proCasp3 act: 7; proCasp7 act: -3

What do the screens show for `COc1cccc(/C=N/NC(=O)c2cc3c(OC)c(OC)ccc3[nH]2)c1OC`?
KLK7 zymogen act: 1; Neddylation inh: inactive

Results for CCCCC(=O)Nc1cccc(-c2nc3ncccc3o2)c1C ?
KLK7 zymogen act: 0; proCasp3 act: -1; Neddylation inh: active; proCasp7 act: -11; Neddyl inh conf: inactive

Results for COc1cccc(/C=N/Nc2ncnc3c2[nH]c2ccc(C)cc23)c1OC ?
KLK7 zymogen act: -1; proCasp3 act: 3; Neddylation inh: active; proCasp7 act: 0; Neddyl inh conf: inactive

How did COc1ccc(S[C@]2(C(=O)NCC(C)C)CC(=O)N[C@@H]2c2ccc(OC)cc2)cc1 do in these assays?
KLK7 zymogen act: 0

Results for COc1c(Cl)cccc1-c1cn2ccc(C)cc2n1 ?
KLK7 zymogen act: 1; proCasp3 act: 2; Neddylation inh: active; proCasp7 act: 11; Neddyl inh conf: inactive

What do the screens show for `COC(=O)[C@]12C[C@H](CC(=O)NCCCN3CCCC3=O)C(=O)N(Cc3ccccc3)C1=C[C@H](COCc1ccccc1)O[C@@H]2C`?
KLK7 zymogen act: 0

Results for OCC[C@@H]1C[C@H](O)[C@@H](O)[C@@]2(CCCCO2)O1 ?
KLK7 zymogen act: 0; proCasp3 act: 3; Neddylation inh: inactive; proCasp7 act: 9

Results for COc1cc2oc(=O)cc(CN3CCCCC3)c2cc1Cl ?
KLK7 zymogen act: 2; Neddylation inh: active; Neddyl inh conf: inactive

How did Cc1nnc(-n2cccc2)s1 do in these assays?
KLK7 zymogen act: -1

How did Cc1ccc(NC(=O)c2ccc(OC(=S)N3CCOCC3)cc2)cc1 do in these assays?
KLK7 zymogen act: 0; proCasp3 act: 1; Neddylation inh: active; proCasp7 act: 0; Neddyl inh conf: inactive

Results for CC(C)(C)n1nnnc1C(c1cc2cc3c(cc2[nH]c1=O)OCCO3)N1CCSCC1 (stereo not given) ?
KLK7 zymogen act: 1; proCasp3 act: -1; Neddylation inh: active; proCasp7 act: -5

Results for Cc1cc(Nc2cccc(Cl)c2)nc(NCc2ccccc2)n1 ?
KLK7 zymogen act: 0; proCasp3 act: 1; Neddylation inh: active; proCasp7 act: 5

What do the screens show for `C#CCCN([C@H](C(=O)OC)C(C)C)S(=O)(=O)c1ccccc1Br`?
KLK7 zymogen act: 0

Results for Cc1ccc(S(=O)(=O)N[C@@H](Cc2ccccc2)C(=O)N2CCC(C(=O)N[C@@H](CC(C)C)C(=O)O)CC2)cc1 ?
KLK7 zymogen act: 0; proCasp3 act: 1; Neddylation inh: inactive; proCasp7 act: -1
